Measured values: ChEMBL document CHEMBL1125713, “Synthesis and antiarrhythmic activity of cis-2,6-dimethyl-alpha,alpha-diaryl-1-piperidinebutanols” (1991)

Legend:
Canis familiaris [1] = assay: Compound was evaluated for the heart rate effect in normal dogs at a dose of 5 mg/kg, administered intravenously and value noted at 1h.; type: functional, Canis lupus familiaris; conditions: route intravenous
How it was run: (§1)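 Conscious normal dogs, trained and sling-restrained, received the same iv dosing: 5 mg/kg infused over 5 min. Heart rate came from continuous limb lead II ECG at control, end of dose, 20 min and 1 h. Values are mean ± SD for two dogs.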

Canis familiaris [2] = species: Canis familiaris; assay: Compound was evaluated for the duration of sustained effect; type: functional, Canis lupus familiaris
How it was run: (§2)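 Normal dogs received 5 mg/kg iv over 5 min, with heart rate tracked by continuous ECG. Dogs above 140 beats/min were followed until the rate fell to 140. The sustained effect was rated long (>2 h), moderate (0.5–2 h) or short (<0.5 h).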

Canis familiaris [3] = species: Canis familiaris; assay: Compound was evaluated for the degree of tachycardia 160-199; type: functional, Canis lupus familiaris
How it was run: (§3)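 Conscious normal dogs received 5 mg/kg iv over 5 min, with heart rate from limb lead II ECG. Tachycardia was graded as severe (≥200 beats/min), moderate (160–199), slight (<160 after a rise of ≥20) or none (change <20 beats/min).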

Canis familiaris [4] = assay: Antiarrhythmic effect in coronary artery ligated dogs model at a dose of 5 mg/kg, administered intravenously and value noted at 20 min; type: functional, Canis lupus familiaris, Heart; conditions: route intravenous
How it was run: (§4)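 Coronary-ligated dogs with ventricular arrhythmias. Dosing was 5 mg/kg in 10–20 mL isotonic saline, given as an iv infusion over 5 min. Limb lead II ECG was monitored continuously for up to 6 h. Percent normal sinus beats was scored at control, end of dose, 20 min and 1 h. Values are mean ± SEM for three or more animals, mean ± SD for two.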

Canis familiaris [5] = assay: Compound was evaluated for the heart rate effect in normal dogs at a dose of 5 mg/kg, administered intravenously and value noted at end dose.; type: functional, Canis lupus familiaris; conditions: route intravenous; how it was run: as §1
Canis familiaris [6] = species: Canis familiaris; assay: Compound was evaluated for the activity rating; type: functional, Canis lupus familiaris
How it was run: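 In ligated dogs given 5 mg/kg iv over 5 min, group % normal beats was plotted at end of dose, 20 min and 1 h. The area under this curve minus the control area was divided by the same area for an ideal response (100% normal beats for the whole hour), then multiplied by 100.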

Canis familiaris [7] = assay: Antiarrhythmic effect in coronary artery ligated dog model at a dose of 5 mg/kg, administered intravenously and value noted at 1 hr; type: functional, Canis lupus familiaris, Heart; conditions: route intravenous; how it was run: as §4
Canis familiaris [8] = assay: Compound was evaluated for the heart rate effect in normal dogs at a dose of 5 mg/kg, administered intravenously and value noted at 20 min.; type: functional, Canis lupus familiaris; conditions: route intravenous; how it was run: as §1
Canis familiaris [9] = assay: Antiarrhythmic effect in coronary artery ligated dogs model at a dose of 5 mg/kg, value noted at end dose.; type: functional, Canis lupus familiaris, Heart; how it was run: as §4
Canis familiaris [10] = species: Canis familiaris; assay: Compound was evaluated for the degree of tachycardia.; type: functional, Canis lupus familiaris; how it was run: as §3
Canis familiaris [11] = species: Canis familiaris; assay: Compound was evaluated for the degree of tachycardia; 160-199; type: functional, Canis lupus familiaris; how it was run: as §3
Canis familiaris [12] = species: Canis familiaris; assay: Compound was evaluated for the duration of sustained effect; 0.5-2; type: functional, Canis lupus familiaris; how it was run: as §2
Canis familiaris [13] = species: Canis familiaris; assay: Compound was evaluated for the degree of tachycardia; type: functional, Canis lupus familiaris; how it was run: as §3

| Structure (SMILES) | Heart rate (Canis familiaris [1]) [beats min-1] | Duration (Canis familiaris [2]) [h] | Heart rate (Canis familiaris [3]) [beats min-1] | Normal beats (Canis familiaris [4]) [%] | Heart rate (Canis familiaris [5]) [beats min-1] | Activity rating (Canis familiaris [6]) | Normal beats (Canis familiaris [7]) [%] | Heart rate (Canis familiaris [8]) [beats min-1] | Normal beats (Canis familiaris [9]) [%] | Heart rate (Canis familiaris [10]) [beats min-1] | Heart rate (Canis familiaris [11]) [beats min-1] | Duration (Canis familiaris [12]) [h] | Beats/min (Canis familiaris [1]) | Beats/min (Canis familiaris [13]) | Beats/min (Canis familiaris [5]) | Beats/min (Canis familiaris [8]) |
| --- | --- | --- | --- | --- | --- | --- | --- | --- | --- | --- | --- | --- | --- | --- | --- | --- |
| CC1CCCC(C)N1CCCC(C#N)(c1ccccc1)c1ccccc1.Cl (centres undefined) | 137 | >2 | 160 | 88 | 168 | 82 | 65 | 147 | 90 |  |  |  |  |  |  |  |
| CC1CCCC(C)N1CCCC(O)(c1ccccn1)c1ccccn1.Cl (centres undefined) |  |  |  | 68 |  | 53 | 32 |  | 90 |  |  |  |  |  |  |  |
| CC(=O)NCC(CCN1C(C)CCCC1C)(c1ccccc1)c1ccccc1 (centres undefined) | 103 | <0.5 |  | 62 | 141 | 53 | 49 | 119 | 82 | <160 |  |  |  |  |  |  |
| CC1CCC(C)N1CCCCC(O)(c1ccccc1)c1ccccn1 (centres undefined) |  |  |  | 52 |  | 42 | 43 |  | 88 |  |  |  |  |  |  |  |
| CC1CCCC(C)N1CCCC(C(N)=O)(c1ccccc1)c1ccccn1 (centres undefined) | 129 |  |  | 87 | 197 | 80 | 62 | 145 | 96 |  | 160 | 0.5 |  |  |  |  |
| CC1CCCC(C)N1CCC(CN)(c1ccccc1)c1ccccc1 (centres undefined) |  |  |  | 61 |  | 50 | 39 |  | 100 |  |  |  |  |  |  |  |
| CC1CCCC(C)N1CCCC(C#N)(c1ccccc1)c1ccccn1 (centres undefined) | 131 | <0.5 |  | 50 | 154 | 36 | 97 | 154 | 100 | <160 |  |  |  |  |  |  |
| CC1CCCC(C)N1CCCC(c1ccccc1)c1ccccc1.Cl (centres undefined) |  | >2 |  | 97 |  | 94 | 92 |  | 95 |  |  |  | 179 | >=200 | 255 | 218 |
| CC1CCCC(C)N1CCCC(O)(c1ccccc1)C1CCCCC1.Cl (centres undefined) | 121 |  |  | 65 | 176 | 66 | 68 | 152 | 98 |  | 160 | 0.5 |  |  |  |  |
| CC1CCCC(C)N1CCCCC(O)(c1ccccc1)c1ccccc1 (centres undefined) | 140 |  |  | 84 | 137 | 72 | 51 | 139 | 99 |  |  | 0.5 |  |  |  |  |
| CC1CCCC(C)N1CCCC(O)(c1ccccc1)c1ccncc1 (centres undefined) |  |  |  | 11 |  | 13 | 7 |  | 51 |  |  |  |  |  |  |  |
| Cc1ccccc1C(O)(CCCN1C(C)CCCC1C)c1ccccc1.Cl (centres undefined) | 151 | >2 |  | 61 | 155 | 60 | 61 | 149 | 92 | <160 |  |  |  |  |  |  |
| CC1CCCC(C)N1CCCC(O)(c1ccccc1)c1ccccc1.Cl (centres undefined) | 165 |  |  | 86 | 187 | 81 | 76 | 155 | 96 |  | 160 |  |  |  |  |  |
| CC(=O)NCC(CCCN1C(C)CCCC1C)(c1ccccc1)c1ccccc1.Cl (centres undefined) |  |  |  | 71 |  | 62 | 53 |  | 95 |  |  |  |  |  |  |  |
